# Activity calls are given as the source filed them. The rule behind the calls is not given here.
# Experiments:
# [1] = Protein binding in human plasma assessed as bound fraction at 10 uM after 6 hrs by LC-MS/MS analysis; type: ADME, cell-free; details: read-out: PPB (converted)
# In short: (§1)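 Equilibrium dialysis: plasma with compound at 10 μM final on one side, 100 mM sodium phosphate pH 7.4 on the other. Equilibrated at 37 ± 1 °C for 6 h with shaking at 500 rpm. Both sides were sampled, proteins precipitated with organic solvent, and supernatants analysed by LC-MS/MS.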
# [2] = Clearance in human; type: ADME
# In short: (§2)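 Liver microsomes (1.0 mg protein/mL) were incubated with compound at 1 μM; reactions were started with 1 mM NADPH. No-NADPH incubations (0 and 60 min) served as stability controls. Reactions were stopped at 0, 5, 15, 30 and 60 min with ice-cold acetonitrile containing internal standard, then centrifuged. Parent loss was tracked by LC-MS/MS.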
# [3] = Intrinsic clearance in human liver microsomes at 1 uM up to 60 mins in presence of NADPH by LC-MS/MS analysis; type: ADME, Microsome; details: 1 h; in short: as §2
# Saccharomyces cerevisiae [4] = assay: Binding affinity to Saccharomyces cerevisiae alpha-glucosidase assessed as protein with alpha-helical structure at 0.64 ug/ml by CD spectroscopic method (reference value: 5.3%); details: dose 0.64 µg/ml
# In short: (§3)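 Compound was added at different concentrations to yeast α-glucosidase (30 U/ml). CD spectra were taken with 3 accumulations (negative bands at 209 and 222 nm). α-Helix and β-sheet content were estimated with secondary-structure estimation software.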
# BRIN-BD11 = assay: Induction of rat BRIN-BD11 cell proliferation at 1 uM after 24 hrs by MTT assay; type: functional
# In short: (§4)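 BRIN-BD11 rat β-cells were seeded at 10^4 cells/well in RPMI and left overnight. They were exposed 24 h to compound at 100, 30, 10, 3, 1, 0.3 and 0.1 μM. MTT (5 mg/ml stock) was added for 90 min at 37 °C, formazan dissolved in DMSO, and absorbance read at 560 nm.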
# [5] = Clearance in rat; type: ADME; details: in vivo
# [6] = Drug recovery in rat plasma at 10 uM after 6 hrs by LC-MS/MS analysis; type: ADME, cell-free; details: read-out: Drug recovery; in short: as §1
# [7] = Protein binding in mouse plasma assessed as bound fraction at 10 uM after 6 hrs by LC-MS/MS analysis; type: ADME, cell-free; details: read-out: PPB (converted); in short: as §1
# [8] = Drug recovery in human plasma at 10 uM after 6 hrs by LC-MS/MS analysis; type: ADME, cell-free; details: read-out: Drug recovery; in short: as §1
# [9] = Permeability of compound at pH 7.4 after 4 hrs by GIT PAMPA method; type: ADME; details: read-out: permeability
# In short: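 GIT PAMPA: compound in the donor plate at pH 7.4, with GIT-0 lipid coated on the acceptor membrane and sink buffer in the acceptor plate. Incubated 4 h; donor and acceptor aliquots were read by UV to give permeability.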
# [10] = Octanol/aqueous buffer distribution coefficient, log D of compound after 1 hr by HPLC-UV analysis; type: physicochemical
# In short: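 Compound was added to octanol and vortexed, then buffer was added. The mixture was shaken 1 h at room temperature, allowed to equilibrate 20 min and centrifuged at 4000 g for 30 min. Octanol and buffer layers were each quantified by HPLC-UV.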
# [11] = Protein binding in mouse plasma assessed as unbound fraction at 10 uM after 6 hrs by LC-MS/MS analysis; type: ADME, cell-free; in short: as §1
# [12] = Cytotoxicity against rat BRIN-BD11 cells assessed as reduction in cell viability at >=10 uM after 24 hrs by MTT assay; type: cell-based; details: brin-bd11, 24 h; in short: as §4
# [13] = Toxicity in STZ-treated diabetic Sprague-Dawley rat model assessed as decrease in body weight at 60 mg/kg, po administered once daily for 28 days; type: organism-based; details: in vivo, 672 h, time 28 day
# In short: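 Male Sprague-Dawley rats (250–320 g, 8–10 weeks) were made diabetic with a single STZ dose (70 mg/kg ip in 0.1 mmol/L citrate buffer, pH 4.5). Random glucose above 125 mg/dl defined diabetes. Dosing was 60 mg/kg in 0.5% saline by gastric gavage once daily for 4 weeks, n=6 per group, with vehicle controls. Body weight was recorded before and after treatment; mean ± SD, 2-way ANOVA.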
# Saccharomyces cerevisiae [14] = assay: Binding affinity to Saccharomyces cerevisiae alpha-glucosidase assessed as protein with beta-sheet structure at 0.64 ug/ml by CD spectroscopic method (reference value: 68%); details: dose 0.64 µg/ml; in short: as §3
# [15] = biological target: T1, Tissue alpha-L-fucosidase (Bos taurus, UniProt Q2KIM0); assay: Inhibition of bovine kidney alpha-fucosidase using […] as substrate incubated for 10 mins by spectrophotometric method
# T1 sequence (Q2KIM0 whole entry): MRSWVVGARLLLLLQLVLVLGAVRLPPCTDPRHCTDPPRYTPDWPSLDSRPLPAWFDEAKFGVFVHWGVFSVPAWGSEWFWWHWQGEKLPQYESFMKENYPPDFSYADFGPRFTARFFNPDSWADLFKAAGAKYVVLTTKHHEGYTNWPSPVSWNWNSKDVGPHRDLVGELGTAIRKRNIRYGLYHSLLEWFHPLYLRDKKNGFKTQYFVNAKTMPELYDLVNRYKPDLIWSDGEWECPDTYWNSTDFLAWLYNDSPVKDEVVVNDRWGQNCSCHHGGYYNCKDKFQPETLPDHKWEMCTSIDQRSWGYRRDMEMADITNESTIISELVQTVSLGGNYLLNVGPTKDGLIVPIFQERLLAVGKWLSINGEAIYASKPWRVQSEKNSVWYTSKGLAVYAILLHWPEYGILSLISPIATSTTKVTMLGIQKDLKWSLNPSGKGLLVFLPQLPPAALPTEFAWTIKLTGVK
# [16] = Thermodynamic solubility of compound in phosphate buffer at 1 mg/ml at pH 7.4 after 24 hrs by HPLC analysis; type: physicochemical; details: read-out: Therm_solubility
# In short: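 1 mg compound incubated in 1 mL phosphate buffer saline (pH 7.4) for 24 h with vortexing at 500 rpm. Samples were then centrifuged and the supernatant injected into HPLC to quantify dissolved compound.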
# [17] = Protein binding in rat plasma assessed as unbound fraction at 10 uM after 6 hrs by LC-MS/MS analysis; type: ADME, cell-free; in short: as §1
# [18] = Half life in rat liver microsomes at 1 uM up to 60 mins in presence of NADPH by LC-MS/MS analysis; type: ADME, Microsome; in short: as §2
# [19] = Intrinsic clearance in mouse liver microsomes at 1 uM up to 60 mins in presence of NADPH by LC-MS/MS analysis; type: ADME, Microsome; details: 1 h; in short: as §2
# [20] = Half life in human liver microsomes at 1 uM up to 60 mins in presence of NADPH by LC-MS/MS analysis; type: ADME, Microsome; in short: as §2
# Saccharomyces cerevisiae [21] = assay: Binding affinity to Saccharomyces cerevisiae alpha-glucosidase assessed as protein with alpha-helical structure at 0.32 ug/ml by CD spectroscopic method (reference value: 5.3%); details: dose 0.32 µg/ml; in short: as §3
# [22] = Stability in mouse liver microsomes assessed as CYP450-mediated drug degradation by measuring proportion of compound metabolised at 1 uM up to 60 mins in presence of NADPH by LC-MS/MS analysis; type: ADME; details: read-out: Drug degradation; in short: as §2
structure (smiles),measurement,setting,value
CCOC(=O)c1ccc(-n2c(/C=C3\OC(=O)c4c3cc(C)[nH]c4=O)ccc2CO)cc1,"fraction unbound at 6 h, 10 µM",[1],0.107
same,clearance,[2],15.1 mL/min/kg
same,CLint,[3],54.8 µL/min/mg
same,Activity,Saccharomyces cerevisiae [4],6.6%
same,Activity,BRIN-BD11,Active
same,clearance,[5],35.2 mL/min/kg
same,"remaining at 6 h, 10 µM",[6],1.95%
same,"fraction unbound at 6 h, 10 µM",[7],0.0899
same,"remaining at 6 h, 10 µM",[8],56.7%
same,Papp at 4 h,[9],15 ×10⁻⁶ cm/s
same,logD at 1 h,[10],2.4
same,"fraction unbound at 6 h, 10 µM",[11],0.0899
same,Activity,[12],Toxic
same,Activity,[13],Non-Toxic
same,Activity,Saccharomyces cerevisiae [14],58.9%
same,IC50,[15],30.4 µM
same,solubility thermodynamic at 24 h,[16],0.1 µg/mL
same,"fraction unbound at 6 h, 10 µM",[17],0.0156
same,half-life at 1 µM,[18],15 min
same,CLint,[19],74.1 µL/min/mg
same,half-life at 1 µM,[20],13 min
same,Activity,Saccharomyces cerevisiae [21],5.2%
same,"metabolised at 1 h, 1 µM",[22],99%

# Source: ChEMBL document CHEMBL4680156, “Discovery of novel pyrido-pyrrolidine hybrid compounds as alpha-glucosidase inhibitors and alternative agent for control of type 1 diabetes” (Eur J Med Chem, 2020)
